Laboratory results reported in ChEMBL document CHEMBL2346503, “Synthesis and evaluation of novel (18)F-labeled spirocyclic piperidine derivatives as σ1 receptor ligands for positron emission tomography imaging” (J Med Chem, 2013).

Columns and labels:
Brain [1] = assay: Biodistribution in iv dosed CD1 mouse brain after 15 mins by PET imaging analysis; type: ADME, organism-based; conditions: in vivo, 0.25 h
[2] = Lipophilicity, log D of the compound at pH 7.4; type: physicochemical; conditions: buffer
Procedure, shortened: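 Shake flask: radiotracer (370 kBq) in 3 mL 1-octanol plus 3 mL 0.05 M sodium phosphate buffer pH 7.4, vortexed 3 min at room temperature, then centrifuged. Both phases were gamma-counted and log D = log(cpm/mL octanol ÷ cpm/mL buffer). The octanol layer was repartitioned until values were consistent. Triplicate, repeated three times.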

[3] = Metabolic stability in ICR mouse liver at 18.5 MBq, iv after 30 mins by HPLC analysis; type: ADME, organism-based; conditions: read-out: Stability
Procedure, shortened: (§1)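 Male ICR mice given radiotracer iv (18.5 MBq, 0.2 mL), killed at 30 min. Brain and liver were homogenized in ice-cold PBS (0.01 M, pH 7.4) and extracted with ice-cold MeCN. Supernatants were filtered, concentrated and analysed by radio-HPLC on a C18 column, acetonitrile/water with 0.1% TFA (45:55), 1 mL/min.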

Liver = assay: Metabolic stability in ICR mouse liver assessed as retention time at 18.5 MBq, iv by HPLC analysis; type: ADME, organism-based; conditions: in vivo; procedure, shortened: as §1
Brain [4] = assay: Metabolic stability in ICR mouse brain at 18.5 MBq, iv after 30 mins by HPLC analysis; type: ADME, organism-based; conditions: in vivo, 0.5 h; procedure, shortened: as §1
Homo sapiens = species: Homo sapiens; assay: Selectivity ratio of Ki for human sigma2 receptor to human sigma1 receptor
[5] = biological target: T1, Sigma non-opioid intracellular receptor 1 (Homo sapiens, UniProt Q99720); assay: Binding affinity to human brain sigma1 receptor
Liver microsomes [6] = assay: Metabolic stability in rat liver microsomes assessed as retention time by UPLC-MS analysis in presence of beta-NADP; type: ADME, Microsome
Procedure, shortened: (§2)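 Rat liver microsomes (2 mg protein/mL) with 100 μM compound and an NADPH-generating system (2 mM β-NADPH, 20 mM glucose 6-phosphate, 2 U G6PDH, 12 mM MgCl₂) in 0.05 M Tris-HCl pH 7.4. Preincubated 3 min, then run 30 min at 37 °C and stopped with ice-cold methanol. Supernatant analysed by UPLC-ESI(+)-MS against compound-free blanks.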

[7] = Ratio of drug uptake from […] mouse brain to blood after 120 mins; type: ADME, tissue-based; conditions: brain and blood
Procedure, shortened: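 Male ICR mice (n = 5 per time point) received [18F]tracer (370 kBq, 0.1 mL saline) iv and were decapitated at 2, 30, 60 and 120 min. Brain and blood were weighed and gamma-counted, decay-corrected and expressed as %ID/g against diluted injectate. The brain/blood ratio was taken from these %ID/g values.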

Brain [8] = assay: Biodistribution in mouse brain after 60 mins in presence of haloperidol relative to control; type: ADME, organism-based; conditions: in vivo, 1 h
Procedure, shortened: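 Male ICR mice (n = 5 per group) got saline (0.1 mL) or haloperidol (0.1 mL, 1.0 mg/kg) via tail vein 5 min before iv [18F]tracer (370 kBq, 0.1 mL, saline). Killed by decapitation at 60 min. Brain was weighed and gamma-counted with decay correction, giving %ID/g against diluted injectate. Control vs blocking compared by two-tailed independent Student's t test.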

Brain [9] = assay: Biodistribution in mouse brain after 5 mins by PET imaging analysis; type: ADME, organism-based; conditions: in vivo
[10] = Displacement of [3H]-1,3-di-o-tolylguanidine from rat liver sigma2 receptor by competitive binding assay
Procedure, shortened: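 Rat liver homogenate as the σ2 source, with [3H]DTG as radioligand plus 10 μM dextrallorphan to mask σ1 sites, in a competition format. Ki values are mean ± SD of three experiments, each run in triplicate.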

Rattus norvegicus = species: Rattus norvegicus; assay: Selectivity ratio of Ki for rat liver sigma2 receptor to rat brain sigma1 receptor
Procedure, shortened: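 Competition binding used rat brain homogenates for σ1 with (+)-[³H]pentazocine. Rat liver homogenates were used for σ2 with [³H]DTG, in the presence of 10 μM dextrallorphan to mask σ1 sites. Ki values are means ± SD of three experiments, each in triplicate. Selectivity is Ki(σ2)/Ki(σ1).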

[11] = biological target: Sigma non-opioid intracellular receptor 1 (Rattus norvegicus, UniProt Q9R0C9); assay: Displacement of (+)-[3H]pentazocine from rat brain sigma1 receptor by competitive binding assay
[12] = Binding affinity to sigma2 receptor (unknown origin); design: species or system Homo sapiens
[13] = biological target: T1, Sigma non-opioid intracellular receptor 1; assay: Binding affinity to sigma1 receptor (unknown origin)
Procedure, shortened: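 Radioligand competition binding on rat brain homogenates using (+)-[³H]pentazocine as the competing radioligand. Ki values are means ± SD of three experiments, each performed in triplicate.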

Brain [14] = assay: Biodistribution in iv dosed CD1 mouse brain after 30 mins in presence of haloperidol relative to control; type: ADME, organism-based; conditions: in vivo, 0.5 h
[15] = Ratio of drug uptake from mouse brain to blood after 30 mins; type: ADME, tissue-based; conditions: brain and blood
Procedure, shortened: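 Male ICR mice (n = 5 per time point) received an intravenous saline solution of the radiotracer (370 kBq, 0.1 mL). They were decapitated at 2, 30, 60 and 120 min. Brain, blood and other organs were weighed and γ-counted against diluted injectate aliquots, decay-corrected, and expressed as %ID/g of wet tissue (mean, SD). The brain/blood ratio is given at each time.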

Liver microsomes [16] = assay: Metabolic stability in rat liver microsomes assessed as retention time at 100 uM by UPLC-MS analysis in presence of beta-NADPH; type: ADME, Microsome; procedure, shortened: as §2
[17] = biological target: Vesicular acetylcholine transporter (Rattus norvegicus, UniProt Q62666); assay: Displacement of (-)-[3H]-vesamicol from rat VAChT transfected in rat PC12 cells after 120 mins by competitive binding assay; type: cell-based, PC-12
Procedure, shortened: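 Membrane homogenates from PC12 cells stably expressing rat VAChT, with 1 nM (−)-[3H]vesamicol, test ligand at 10⁻¹¹–10⁻⁵ M, in 50 mM Tris-HCl pH 7.4, 120 min at room temperature. Nonspecific binding was defined with 10 μM (−)-vesamicol. Ki from Cheng–Prusoff; mean of two experiments, each in triplicate.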

[18] = biological target: 3-beta-hydroxysteroid-Delta(8),Delta(7)-isomerase (Homo sapiens, UniProt Q15125); assay: Binding affinity to EBP (unknown origin)
Chain of 3-beta-hydroxysteroid-Delta(8),Delta(7)-isomerase (Q15125 whole entry): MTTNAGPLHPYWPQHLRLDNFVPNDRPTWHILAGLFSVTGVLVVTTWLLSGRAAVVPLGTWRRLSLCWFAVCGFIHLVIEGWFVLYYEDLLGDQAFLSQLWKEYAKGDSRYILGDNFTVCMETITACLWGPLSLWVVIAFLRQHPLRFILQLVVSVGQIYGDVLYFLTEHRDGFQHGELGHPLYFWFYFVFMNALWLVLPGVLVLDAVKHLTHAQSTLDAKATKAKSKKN

T1 sequence (Q99720 whole entry): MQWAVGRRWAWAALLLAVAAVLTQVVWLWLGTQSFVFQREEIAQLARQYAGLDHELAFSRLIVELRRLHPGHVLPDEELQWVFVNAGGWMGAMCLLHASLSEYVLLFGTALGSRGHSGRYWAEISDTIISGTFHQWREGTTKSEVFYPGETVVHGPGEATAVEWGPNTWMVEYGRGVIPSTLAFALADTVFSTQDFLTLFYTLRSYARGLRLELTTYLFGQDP
Chain of Sigma non-opioid intracellular receptor 1 (Rattus norvegicus, UniProt Q9R0C9) (Q9R0C9 whole entry): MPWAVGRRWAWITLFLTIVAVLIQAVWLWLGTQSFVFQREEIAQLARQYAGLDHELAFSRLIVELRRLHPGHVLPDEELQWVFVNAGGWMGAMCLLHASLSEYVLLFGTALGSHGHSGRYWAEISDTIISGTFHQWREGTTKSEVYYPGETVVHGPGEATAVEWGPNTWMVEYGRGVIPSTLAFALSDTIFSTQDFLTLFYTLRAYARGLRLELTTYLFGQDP
Chain of Vesicular acetylcholine transporter (Q62666 whole entry): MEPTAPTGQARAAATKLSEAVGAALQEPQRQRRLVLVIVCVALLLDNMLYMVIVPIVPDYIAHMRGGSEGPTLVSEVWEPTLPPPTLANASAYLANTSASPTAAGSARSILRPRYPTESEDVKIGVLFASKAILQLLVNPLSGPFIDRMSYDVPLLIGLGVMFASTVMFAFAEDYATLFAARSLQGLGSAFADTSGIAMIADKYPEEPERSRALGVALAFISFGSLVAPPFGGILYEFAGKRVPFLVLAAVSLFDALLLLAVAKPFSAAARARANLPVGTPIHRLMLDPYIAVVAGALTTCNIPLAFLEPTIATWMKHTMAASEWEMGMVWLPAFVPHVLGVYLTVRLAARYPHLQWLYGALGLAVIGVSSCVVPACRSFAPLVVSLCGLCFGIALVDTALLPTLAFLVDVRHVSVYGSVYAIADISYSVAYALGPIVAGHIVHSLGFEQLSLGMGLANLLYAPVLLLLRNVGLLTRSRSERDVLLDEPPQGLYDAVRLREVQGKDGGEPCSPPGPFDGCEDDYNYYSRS

[125I]c1ccc(CN2CCC3(CC2)OCc2ccccc23)cc1 gave a Drug uptake (Brain [1]) of 5.28 % ID/g and a logD [2] of 3.06.

With OCc1ccccc1C1(O)CCN(Cc2ccc(OCC[18F])cc2)CC1 the remaining at 0.5 h [3] was 26.9%, the Retention_time (Liver) was 4.68 min and the Stability (Brain [4]) was “Unstable”.

N#Cc1ccc(OCC2CCN(CCCF)CC2)cc1 showed a Ratio Ki (Homo sapiens; tested as the 18F-labelled form) of 33.

With N#Cc1ccc(OCC2CCN(CCC[18F])CC2)cc1 the Ki [5] was 0.0043 µM.

Oc1ccc(CN2CCC3(CC2)OCc2ccccc23)cc1 gave a Retention_time (Liver microsomes [6]) of 1.74 min.

In the case of [18F]CCC1OC2(CCN(Cc3ccccc3)CC2)c2ccccc21 (centres undefined), the Kp at 2 h [7] is reported as 18.8, the Drug uptake (Brain [8]) is reported as 62% and the Drug uptake (Brain [9]) is reported as 3.88 % ID/g.

For COc1ccc(CN2CCC3(CC2)OCc2ccccc23)cc1, the Ki [10] was 0.276 µM, the Ratio Ki (Rattus norvegicus) was 162 and the Ki [11] was 0.0017 µM.

O=C(CCCN1CCC(O)(c2ccc(Cl)cc2)CC1)c1ccc(F)cc1 [HALOPERIDOL] showed a Ki [10] of 0.0207 µM.

N#Cc1ccc(OCC2CCN(C/C=C/I)CC2)cc1 gave a Ratio Ki (Homo sapiens; tested as the 123I-labelled form) of 58.

For FCCOCCOc1ccc(CN2CCC3(CC2)OCc2ccccc23)cc1, the Ki [10] was 0.86 µM, the Ratio Ki (Rattus norvegicus) was 16 and the Ki [11] was 0.0529 µM.

Work on Ic1ccc(CN2CCC3(CC2)OCc2ccccc23)cc1 yielded a Ki [12] of 0.34 µM, a Ki [13] of 0.00275 µM and a Ki [10] of 0.34 µM. It also gave a Ratio Ki (Rattus norvegicus) of 123 and a Ki [11] of 0.00275 µM.

Work on COc1cc(CCN2CCN(CCCc3ccccc3)CC2)ccc1O[11CH3] yielded a Drug uptake (Brain [14]) of 60%, a Kp at 0.5 h [15] of 11.6 and a Drug uptake (Brain [9]) of 3.61 % ID/g.

In the case of FCCOc1ccc(CN2CCC3(CC2)OCc2ccccc23)cc1, the Retention_time (Liver microsomes [16]) is reported as 1.82 min, the Ki [17] is reported as 0.631 µM and the Ki [10] is reported as 0.277 µM. The Ratio Ki (Rattus norvegicus) was 350 and the Ki [11] was 0.00079 µM.

FCCOc1ccc(CN2CCC3(CC2)OCc2ccccc23)cn1 showed a Ki [10] of 0.327 µM, a Ratio Ki (Rattus norvegicus) of 142 and a Ki [11] of 0.0023 µM.

Work on N#Cc1ccc(OCC2CCN(C/C=C/[123I])CC2)cc1 yielded a Ki [5] of 0.00067 µM.

Work on FCCOCCOCCOc1ccc(CN2CCC3(CC2)OCc2ccccc23)cc1 yielded a Ki [10] of 0.592 µM, a Ratio Ki (Rattus norvegicus) of 16 and a Ki [11] of 0.0375 µM.

Work on Fc1ccc(CN2CCC3(CC2)OCc2ccccc23)cc1 yielded a Ki [10] of 0.106 µM, a Ratio Ki (Rattus norvegicus) of 182 and a Ki [11] of 0.00058 µM.

In the case of COc1ccc(CCN2CCN(CCCc3ccccc3)CC2)cc1OC [[11C]SA4503], the Ki [18] is reported as 0.00172 µM.

In the case of OCc1ccccc1C1(O)CCN(Cc2ccc(OCCF)cc2)CC1, the Retention_time (Liver microsomes [6]) is reported as 1.42 min.
